# The source made the active and inactive calls. The rule behind the calls is not given here.
# Columns and labels:
# THP-1 = assay: Cytotoxicity against human THP1 cells assessed as reduction in cell viability at 1 to 10 uM measured for 3 to 48 hrs by trypan blue assay; assay type: toxicity, cell-based; settings: thp-1, 10 µM, dose lower 1 µM, time lower 3 hrs, dose upper 10 µM, time upper 48 hrs
# Outline: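 PMA-differentiated THP-1 macrophages were exposed to compound at 1 and 10 μM for 3, 5, 24 and 48 h. Viability was scored by trypan blue exclusion, in triplicate, as percent of untreated control cells.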
# [1] = tested on: Mycobacterium tuberculosis; assay: Antimycobacterial activity against Mycobacterium tuberculosis H37Rv infected in human THP-1 cells assessed as reduction in intracellular survival at 1 to 10 uM measured after 24 to 48 hrs; assay type: functional, organism-based; settings: dose 1-10 µM, time 24-48 hrs
# Outline: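 THP-1 monocytes were differentiated with 10 ng/mL PMA for 48 h and infected with Mtb H37Rv (MOI 10) for 2 h. Cells were washed and cultured without penicillin–streptomycin with compound at 1 and 10 μM for 24 and 48 h. Lysis was in 0.05% Triton X-100; serial dilutions were plated in quadruplicate on 7H10 OADC. CFU were counted after 3 weeks. Welch's ANOVA with Dunnett T3.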
# [2] = biological target: T1, Serine/threonine-protein kinase PknG (Mycobacterium tuberculosis, UniProt P9WI73); assay: Inhibition of full length Mycobacterium tuberculosis protein kinase G using His-tagged GarA as substrate in presence of [gamma32P] ATP measured after 12 to 24 hrs by radiometric kinase assay
# T1 sequence (P9WI73 whole entry): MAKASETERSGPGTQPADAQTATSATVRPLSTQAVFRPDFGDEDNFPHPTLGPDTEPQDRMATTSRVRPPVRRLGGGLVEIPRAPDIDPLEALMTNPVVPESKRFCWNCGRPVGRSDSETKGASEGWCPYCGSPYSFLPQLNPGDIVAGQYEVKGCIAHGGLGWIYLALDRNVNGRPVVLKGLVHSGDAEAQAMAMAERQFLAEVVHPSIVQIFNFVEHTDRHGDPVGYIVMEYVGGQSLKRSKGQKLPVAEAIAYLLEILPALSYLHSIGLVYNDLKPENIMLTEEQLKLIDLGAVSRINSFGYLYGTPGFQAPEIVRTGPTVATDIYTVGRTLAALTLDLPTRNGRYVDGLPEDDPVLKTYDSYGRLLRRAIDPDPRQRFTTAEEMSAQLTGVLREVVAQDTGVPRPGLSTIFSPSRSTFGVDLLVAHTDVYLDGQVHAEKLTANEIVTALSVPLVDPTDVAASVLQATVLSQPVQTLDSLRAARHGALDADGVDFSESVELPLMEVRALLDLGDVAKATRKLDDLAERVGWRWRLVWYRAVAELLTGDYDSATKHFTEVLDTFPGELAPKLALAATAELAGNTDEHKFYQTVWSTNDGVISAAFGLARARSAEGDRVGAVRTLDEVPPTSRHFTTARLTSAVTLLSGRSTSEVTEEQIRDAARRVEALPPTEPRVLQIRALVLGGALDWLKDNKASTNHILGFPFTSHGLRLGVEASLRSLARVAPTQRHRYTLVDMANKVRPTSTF
# [3] = biological target: T1, Serine/threonine-protein kinase PknG; assay: Binding affinity to full length Mycobacterium tuberculosis protein kinase G expressed in Escherichia coli BL21 assessed as dissociation constant at 21 degreeC by fluorescence spectroscopy based
# [4] = biological target: Serine/threonine-protein kinase PknG (Mycobacterium tuberculosis) (UniProt P9WI73); assay: Inhibition of full length Mycobacterium tuberculosis protein kinase G at 40 uM using GarA as substrate in presence of ATP relative to control
# Sequence of Serine/threonine-protein kinase PknG (Mycobacterium tuberculosis) (P9WI73 whole entry): as above
# Outline: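 End-point assay with full-length PknG 1 μM, GarA 25 μM and ATP 2 μM, in 25 mM Tris-HCl pH 7.4, 2 mM MnCl2 and 1–2% DMSO. Reactions ran 60 min at 37 °C, after which remaining ATP was read by Kinase-Glo Plus luminescence. Inhibition was referenced to no-compound (DMSO) and no-GarA controls. Duplicates.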
Compound,Activity [1],Kd [3] [nM],further results
NC(=O)c1c(N)c(C(=O)c2ccc(F)cc2)n2ccccc12,Active,,Activity (THP-1): Non-Toxic
NC(=O)c1c(NC(=O)C2CC2)sc2c1CCCC2,Active,,IC50 [2]: 900 nM
CC(C)c1ccc(C(=O)c2c(N)c(C(N)=O)c3ccccn23)cc1,Active,,Activity (THP-1): Non-Toxic
NC(=O)c1c(N)c(C(=O)c2ccc(Br)cc2)n2ccccc12,,1300,
NC(=O)c1c(NC(=O)NCC2CCCO2)sc2c1CCCC2 (configuration not stated),Active,,
CCOc1ccc(C(=O)c2c(N)c(C(N)=O)c3ccccn23)cc1,,13000,
CS(=O)(=O)Nc1ccc(-c2cc(-c3ccccc3)cc(C(N)=O)c2N)cc1,,,inhibition [4]: 50%
CCN1CCCC1CNC(=O)Nc1sc2c(c1C(N)=O)CCCC2 (configuration not stated),Active,,
NC(=O)c1c(N)c(C(=O)c2ccccc2)n2ccccc12,,1800,

# From ChEMBL document CHEMBL5143719, “Cosolvent Sites-Based Discovery of Mycobacterium Tuberculosis Protein Kinase G Inhibitors” (J Med Chem, 2022)
